Laboratory results from ChEMBL document CHEMBL1944511, “Bakuchiol derivatives as novel and potent cytotoxic agents: a report” (Eur J Med Chem, 2012).
pIC50: −log10 of the molar value.

Tests used:
A549 [1] = experiment: Growth inhibition of human A549 cells at 30 uM after 48 hrs by sulpharhodamine B assay; assay type: functional; conditions: A549, 48 h, read-out: GI
Outline: (§1)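 This is the SRB protein-stain assay on adherent cells in RPMI-1640/MEM with 10% FCS. Each compound in DMSO (vehicle <0.2%) was applied at a single fixed concentration for 48 h. Cells were fixed with TCA and stained with SRB, and the dye was solubilised in Tris and read at 570/620 nm. Percent growth inhibition is relative to vehicle-treated controls, reported as mean ± SD of three experiments run in triplicate.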

HEp-2 [2] = experiment: Growth inhibition of human Hep2 cells at 10 uM after 48 hrs by sulpharhodamine B assay; assay type: functional; conditions: HEp-2, 48 h, read-out: GI; outline: as §1
PC-3 [3] = experiment: Growth inhibition of human PC3 cells at 10 uM after 48 hrs by sulpharhodamine B assay; assay type: functional; conditions: PC-3, 48 h, read-out: GI; outline: as §1
HeLa [4] = experiment: Growth inhibition of human HeLa cells at 50 uM after 48 hrs by sulpharhodamine B assay; assay type: functional; conditions: read-out: GI; outline: as §1
A549 [5] = experiment: Growth inhibition of human A549 cells at 20 uM after 48 hrs by sulpharhodamine B assay; assay type: functional; conditions: A549, 48 h, read-out: GI; outline: as §1
MCF7 [6] = experiment: Growth inhibition of human MCF7 cells at 10 uM after 48 hrs by sulpharhodamine B assay; assay type: functional; conditions: MCF7, 48 h, read-out: GI; outline: as §1
THP-1 [7] = experiment: Growth inhibition of human THP1 cells at 50 uM after 48 hrs by sulpharhodamine B assay; assay type: functional; conditions: THP-1, 48 h, read-out: GI
Outline: (§2)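 Cells grown in RPMI-1640/MEM with 10% FCS, penicillin/streptomycin, 37 °C, 5% CO2. Seeded in 96-well plates, allowed to adhere overnight, then exposed 48 h to analogs in DMSO (vehicle <0.2% in controls). TCA-fixed, stained with 0.4% SRB in 1% acetic acid, dye solubilized in 10 mM Tris base, OD 570 nm (ref 620 nm). Mean ± SD of three experiments run in triplicate.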

HEp-2 [8] = experiment: Growth inhibition of human Hep2 cells at 50 uM after 48 hrs by sulpharhodamine B assay; assay type: functional; conditions: HEp-2, 48 h, read-out: GI; outline: as §1
IMR-32 [9] = experiment: Growth inhibition of human IMR32 cells at 5 uM after 48 hrs by sulpharhodamine B assay; assay type: functional; conditions: IMR-32, 48 h, read-out: GI; outline: as §1
MCF7 [10] = experiment: Growth inhibition of human MCF7 cells at 5 uM after 48 hrs by sulpharhodamine B assay; assay type: functional; conditions: MCF7, 48 h, read-out: GI; outline: as §1
HCT-15 [11] = experiment: Growth inhibition of human HCT15 cells at 5 uM after 48 hrs by sulpharhodamine B assay; assay type: functional; conditions: HCT-15, 48 h, read-out: GI; outline: as §1
HEp-2 [12] = experiment: Growth inhibition of human Hep2 cells at 30 uM after 48 hrs by sulpharhodamine B assay; assay type: functional; conditions: HEp-2, 48 h, read-out: GI; outline: as §1
PC-3 [13] = experiment: Cytotoxicity against human PC3 cells after 48 hrs by sulpharhodamine B assay; assay type: functional, cell-based; conditions: PC-3, 48 h
Outline: (§3)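 Cells were grown in RPMI-1640/MEM with 10% FCS and penicillin/streptomycin at 37 °C under 5% CO2, then seeded and left to adhere overnight. Analogs in DMSO (vehicle <0.2%) were added at several concentrations for 48 h. Cells were fixed with cold 50% TCA, stained with 0.4% SRB in 1% acetic acid, solubilised in 10 mM Tris, and read at OD 570/620 nm. IC50 came from non-linear regression.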

PC-3 [14] = experiment: Growth inhibition of human PC3 cells at 50 uM after 48 hrs by sulpharhodamine B assay; assay type: functional; conditions: PC-3, 48 h, read-out: GI; outline: as §2
HEp-2 [15] = experiment: Cytotoxicity against human Hep2 cells after 48 hrs by sulpharhodamine B assay; assay type: functional, cell-based; conditions: HEp-2, 48 h; outline: as §3
PC-3 [16] = experiment: Growth inhibition of human PC3 cells at 5 uM after 48 hrs by sulpharhodamine B assay; assay type: functional; conditions: PC-3, 48 h, read-out: GI; outline: as §2
DU-145 [17] = experiment: Growth inhibition of human DU145 cells at 10 uM after 48 hrs by sulpharhodamine B assay; assay type: functional; conditions: DU-145, 48 h, read-out: GI; outline: as §1
HCT-15 [18] = experiment: Growth inhibition of human HCT15 cells at 20 uM after 48 hrs by sulpharhodamine B assay; assay type: functional; conditions: HCT-15, 48 h, read-out: GI; outline: as §1
DU-145 [19] = experiment: Growth inhibition of human DU145 cells at 20 uM after 48 hrs by sulpharhodamine B assay; assay type: functional; conditions: DU-145, 48 h, read-out: GI; outline: as §1
THP-1 [20] = experiment: Growth inhibition of human THP1 cells at 5 uM after 48 hrs by sulpharhodamine B assay; assay type: functional; conditions: THP-1, 48 h, read-out: GI; outline: as §2
HeLa [21] = experiment: Growth inhibition of human HeLa cells at 30 uM after 48 hrs by sulpharhodamine B assay; assay type: functional; conditions: read-out: GI; outline: as §1
MCF7 [22] = experiment: Growth inhibition of human MCF7 cells at 50 uM after 48 hrs by sulpharhodamine B assay; assay type: functional; conditions: MCF7, 48 h, read-out: GI; outline: as §1
THP-1 [23] = experiment: Cytotoxicity against human THP1 cells after 48 hrs by sulpharhodamine B assay; assay type: functional, cell-based; conditions: THP-1, 48 h; outline: as §3
SF-295 = experiment: Cytotoxicity against human SF295 cells after 48 hrs by sulpharhodamine B assay; assay type: functional, cell-based; conditions: SF-295, 48 h; outline: as §3
THP-1 [24] = experiment: Growth inhibition of human THP1 cells at 10 uM after 48 hrs by sulpharhodamine B assay; assay type: functional; conditions: THP-1, 48 h, read-out: GI; outline: as §2
HEp-2 [25] = experiment: Growth inhibition of human Hep2 cells at 20 uM after 48 hrs by sulpharhodamine B assay; assay type: functional; conditions: HEp-2, 48 h, read-out: GI; outline: as §1
HEp-2 [26] = experiment: Growth inhibition of human Hep2 cells at 5 uM after 48 hrs by sulpharhodamine B assay; assay type: functional; conditions: HEp-2, 48 h, read-out: GI; outline: as §1
A549 [27] = experiment: Growth inhibition of human A549 cells at 10 uM after 48 hrs by sulpharhodamine B assay; assay type: functional; conditions: A549, 48 h, read-out: GI; outline: as §1
OVCAR-5 [28] = experiment: Growth inhibition of human OVCAR5 cells at 30 uM after 48 hrs by sulpharhodamine B assay; assay type: functional; conditions: OVCAR-5, 48 h, read-out: GI; outline: as §1
DU-145 [29] = experiment: Cytotoxicity against human DU145 cells after 48 hrs by sulpharhodamine B assay; assay type: functional, cell-based; conditions: DU-145, 48 h; outline: as §3
IMR-32 [30] = experiment: Growth inhibition of human IMR32 cells at 20 uM after 48 hrs by sulpharhodamine B assay; assay type: functional; conditions: IMR-32, 48 h, read-out: GI; outline: as §1
IMR-32 [31] = experiment: Growth inhibition of human IMR32 cells at 50 uM after 48 hrs by sulpharhodamine B assay; assay type: functional; conditions: IMR-32, 48 h, read-out: GI; outline: as §1
PC-3 [32] = experiment: Growth inhibition of human PC3 cells at 20 uM after 48 hrs by sulpharhodamine B assay; assay type: functional; conditions: PC-3, 48 h, read-out: GI; outline: as §1
THP-1 [33] = experiment: Growth inhibition of human THP1 cells at 20 uM after 48 hrs by sulpharhodamine B assay; assay type: functional; conditions: THP-1, 48 h, read-out: GI; outline: as §2
MCF7 [34] = experiment: Growth inhibition of human MCF7 cells at 30 uM after 48 hrs by sulpharhodamine B assay; assay type: functional; conditions: MCF7, 48 h, read-out: GI; outline: as §1
MCF7 [35] = experiment: Growth inhibition of human MCF7 cells at 20 uM after 48 hrs by sulpharhodamine B assay; assay type: functional; conditions: MCF7, 48 h, read-out: GI; outline: as §1
PC-3 [36] = experiment: Growth inhibition of human PC3 cells at 30 uM after 48 hrs by sulpharhodamine B assay; assay type: functional; conditions: PC-3, 48 h, read-out: GI; outline: as §2
IMR-32 [37] = experiment: Growth inhibition of human IMR32 cells at 30 uM after 48 hrs by sulpharhodamine B assay; assay type: functional; conditions: IMR-32, 48 h, read-out: GI; outline: as §1
OVCAR-5 [38] = experiment: Growth inhibition of human OVCAR5 cells at 50 uM after 48 hrs by sulpharhodamine B assay; assay type: functional; conditions: OVCAR-5, 48 h, read-out: GI; outline: as §1
A549 [39] = experiment: Growth inhibition of human A549 cells at 50 uM after 48 hrs by sulpharhodamine B assay; assay type: functional; conditions: A549, 48 h, read-out: GI; outline: as §1
THP-1 [40] = experiment: Growth inhibition of human THP1 cells at 30 uM after 48 hrs by sulpharhodamine B assay; assay type: functional; conditions: THP-1, 48 h, read-out: GI; outline: as §2
MCF7 [41] = experiment: Cytotoxicity against human MCF7 cells after 48 hrs by sulpharhodamine B assay; assay type: functional, cell-based; conditions: MCF7, 48 h; outline: as §3
HCT-15 [42] = experiment: Cytotoxicity against human HCT15 cells after 48 hrs by sulpharhodamine B assay; assay type: functional, cell-based; conditions: HCT-15, 48 h; outline: as §3
IMR-32 [43] = experiment: Growth inhibition of human IMR32 cells at 10 uM after 48 hrs by sulpharhodamine B assay; assay type: functional; conditions: IMR-32, 48 h, read-out: GI; outline: as §1
DU-145 [44] = experiment: Growth inhibition of human DU145 cells at 5 uM after 48 hrs by sulpharhodamine B assay; assay type: functional; conditions: DU-145, 48 h, read-out: GI; outline: as §1
A549 [45] = experiment: Cytotoxicity against human A549 cells after 48 hrs by sulpharhodamine B assay; assay type: functional, cell-based; conditions: A549, 48 h; outline: as §3
A549 [46] = experiment: Growth inhibition of human A549 cells at 5 uM after 48 hrs by sulpharhodamine B assay; assay type: functional; conditions: A549, 48 h, read-out: GI; outline: as §1
HCT-15 [47] = experiment: Growth inhibition of human HCT15 cells at 10 uM after 48 hrs by sulpharhodamine B assay; assay type: functional; conditions: HCT-15, 48 h, read-out: GI; outline: as §1

C=C[C@@](C)(/C=C/c1ccc(OC(C)=O)cc1)CCC=C(C)C [ACETYLBAKUCHIOL]
inhibition of growth at 30 µM (A549 [1]): 60%
inhibition of growth at 10 µM (HEp-2 [2]): 30%
inhibition of growth at 10 µM (PC-3 [3]): 32%
inhibition of growth at 50 µM (HeLa [4]): 63%
inhibition of growth at 20 µM (A549 [5]): 1%
inhibition of growth at 10 µM (MCF7 [6]): 31%
inhibition of growth at 50 µM (THP-1 [7]): 81%
inhibition of growth at 50 µM (HEp-2 [8]): 52%
inhibition of growth at 5 µM (IMR-32 [9]): 27%
inhibition of growth at 5 µM (MCF7 [10]): 15%
inhibition of growth at 5 µM (HCT-15 [11]): 31%
inhibition of growth at 30 µM (HEp-2 [12]): 51%
pIC50 (PC-3 [13]): 4.64
inhibition of growth at 50 µM (PC-3 [14]): 67%
pIC50 (HEp-2 [15]): 4.70
inhibition of growth at 5 µM (PC-3 [16]): 21%
inhibition of growth at 10 µM (DU-145 [17]): 29%
inhibition of growth at 20 µM (HCT-15 [18]): 57%
inhibition of growth at 20 µM (DU-145 [19]): 42%
inhibition of growth at 5 µM (THP-1 [20]): 34%
inhibition of growth at 30 µM (HeLa [21]): 45%
inhibition of growth at 50 µM (MCF7 [22]): 75%
pIC50 (THP-1 [23]): 4.74
pIC50 (SF-295): 5.10
inhibition of growth at 10 µM (THP-1 [24]): 44%
inhibition of growth at 20 µM (HEp-2 [25]): 46%
inhibition of growth at 5 µM (HEp-2 [26]): 14%
inhibition of growth at 10 µM (A549 [27]): 22%
inhibition of growth at 30 µM (OVCAR-5 [28]): 62%
pIC50 (DU-145 [29]): 4.59
inhibition of growth at 20 µM (IMR-32 [30]): 48%
inhibition of growth at 50 µM (IMR-32 [31]): 71%
inhibition of growth at 20 µM (PC-3 [32]): 45%
inhibition of growth at 20 µM (THP-1 [33]): 50%
inhibition of growth at 30 µM (MCF7 [34]): 56%
inhibition of growth at 20 µM (MCF7 [35]): 44%
inhibition of growth at 30 µM (PC-3 [36]): 60%
inhibition of growth at 30 µM (IMR-32 [37]): 59%
inhibition of growth at 50 µM (OVCAR-5 [38]): 71%
inhibition of growth at 50 µM (A549 [39]): 72%
inhibition of growth at 30 µM (THP-1 [40]): 63%
pIC50 (MCF7 [41]): 4.60
pIC50 (HCT-15 [42]): 4.96
inhibition of growth at 10 µM (IMR-32 [43]): 34%
inhibition of growth at 5 µM (DU-145 [44]): 19%
pIC50 (A549 [45]): 4.40
inhibition of growth at 5 µM (A549 [46]): 13%
inhibition of growth at 10 µM (HCT-15 [47]): 46%
